miR-122 sensor: miR-122 Renilla sensor signal increase in Huh7, primary screen, miR-122 inhibitor project, cell-based, single point, plate reader; Huh7 miR-122 Renilla luciferase sensor, 48 h; neutral wells = 0, positive control = 100; activation (reporter increase), % at 12.5 µM; 340,000 compounds, 0.3% hits;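 active means mean replicate activation score at least 90 and every replicate individually at or above 90; inconclusive means only one of the two criteria met; inactive means neither criterion met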;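 further: higher luciferase means less miR-122 activity so hits act as miR-122 inhibitors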
E-selectin induc: E-selectin induction in HUVECs, primary screen, imaging, HUVEC, immunofluorescence imaging, single point; normalized: neutral wells 0, TNF-alpha wells 100; activation, % at 7.58 µM; 260,000 compounds, 0.37% hits;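 active means mean E-selectin-positive cell signal at least 10% of the positive control, reached in at least 60% of replicates, without over 20% cell loss; inconclusive means no rule given, readout overlaps actives, possibly toxicity-flagged; inactive means the rest, including those meeting only one limit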
Target sequence (P16581 whole entry, looked up): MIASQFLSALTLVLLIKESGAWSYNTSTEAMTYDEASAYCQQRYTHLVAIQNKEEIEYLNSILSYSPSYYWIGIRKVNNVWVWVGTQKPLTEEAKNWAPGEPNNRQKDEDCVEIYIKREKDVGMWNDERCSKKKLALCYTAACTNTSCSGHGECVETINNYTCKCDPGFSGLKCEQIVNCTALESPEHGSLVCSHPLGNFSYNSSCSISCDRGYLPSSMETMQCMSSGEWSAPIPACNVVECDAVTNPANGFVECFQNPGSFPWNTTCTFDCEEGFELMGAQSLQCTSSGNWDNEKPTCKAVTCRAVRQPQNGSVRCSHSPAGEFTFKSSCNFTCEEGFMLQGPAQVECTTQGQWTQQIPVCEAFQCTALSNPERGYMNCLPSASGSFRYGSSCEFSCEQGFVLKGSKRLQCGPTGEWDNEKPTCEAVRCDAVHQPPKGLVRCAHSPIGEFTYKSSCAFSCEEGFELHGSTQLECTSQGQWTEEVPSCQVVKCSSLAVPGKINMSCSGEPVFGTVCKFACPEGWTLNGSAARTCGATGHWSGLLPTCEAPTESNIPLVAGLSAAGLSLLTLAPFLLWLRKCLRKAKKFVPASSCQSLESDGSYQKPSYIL
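Assay system: HUVEC primary endothelial cells. Input: 3,000 HUVEC seeded per well. Doses: one compound dose added by pin transfer. Read-out basis: % PE-positive cells. Benchmarks: TNF-alpha high, DMSO low. Detection: immunofluorescence imaging. Buffer or medium: EGM-2, gelatin.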
DENV2 CPE: inhibitors of DENV2 cytopathic effect, primary screen, cell-based, plate reader, single concentration; CPE inhibition, % at 9.99 µM; AID 651640, 2012; DENV2-infected cells, cytopathic effect rescue; 350,000 compounds, 1.7% hits; in the data active means CPE inhibition above about 20%, passing the limit was not always enough; inconclusive means no clear call, values can overlap the other calls; tested in BHK-21 cells
Cneo AK release: Cryptococcus neoformans cell lysis inducers, primary screen, AK release luminescence, single concentration; C. neoformans lysis, adenylate kinase release luminescence, 4 h; normalised: neutral wells 0, clomiphene wells 100; lysis activity, % at 15 µM; 360,000 compounds, 0.2% hits; AID 651654, 2012;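 active means mean lysis activity across replicates of at least 80%, whatever share of replicates individually reach that level; inactive means mean lysis activity below 80%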
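Test system: log-phase Cryptococcus neoformans yeast cells. Input: 5 × 10^6 yeast cells/mL. Medium: fresh YPD growth medium. Doses: single dose. Incubation: static 4 h at 37 °C with compound, 1 h detection. Measured by: luminescent adenylate kinase detection reagent. Read-out: signal increase indicating cell lysis. Benchmarks: Clomiphene.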
Ecoli rRNA inh: reduced GFP signal of wild-type E. coli, primary screen, bacterial rRNA inhibitor project, GFP/RFP fluorescence, OD600, single point; E. coli WT GFP vs humanized-ribosome RFP mutants, 24 h; stronger effect = lower value; DMSO median 0, no signal -100; GFP signal change (wild-type ribosome), % (test concentration not listed); AID 720706, 2013; 350,000 compounds, 1.6% hits;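 active means significant combined selectivity score with lowered wild-type GFP, culture density cut under 30%, mutant RFP and density less affected; inactive means any of these conditions unmet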
Hits are given with their value; i = inactive; ? = inconclusive; nt = not tested or not shown; [ ] = dose if it differs, or a comment. Rows were chosen to be rich in hits. Some 3.1% of all compounds tested hit in one or more screens of this group.

SMILES | miR-122 sensor | E-selectin induc | DENV2 CPE | Cneo AK release | Ecoli rRNA inh
CCOc1cc(/C=N/Nc2ccc(S(=O)(=O)Nc3ccccc3C(=O)O)cc2[N+](=O)[O-])cc(Cl)c1O | i | i | i | i | -8.1
Cc1c(NC(=O)C(C)OC(=O)c2nc(Cl)ccc2Cl)c(=O)n(-c2ccccc2)n1C (stereo not drawn) | nt | i | i | i | i
CO[C@H]1CN(C)C(=O)c2ccc(NC(=O)c3ccccc3)cc2OC[C@@H](C)N(C(=O)CN(C)C)C[C@@H]1C | i | i | 28 | i | i
Cc1ccc(OCCNC(=O)/C=C/c2ccccc2)cc1 | i | nt | 28 | nt | i
c1ccc(Nc2c(-c3ccco3)nc3ccccn23)cc1 | i | i | nt | i | nt
CC(Nc1ncnc2ccccc12)c1ccccc1 (stereo not drawn) | nt | i | i | i | -30
O=C(C[C@@H]1CC[C@@H]2[C@H](COC[C@H](O)CN2Cc2cc(F)cc(F)c2)O1)NC1CCC1 | i | i | i | i | i
CN(C)c1ccc(/C=C/c2ccc3c4ccccc4ccc3[n+]2-c2ccccc2)cc1 | i | 217 | nt | i | i
Cc1noc(C)c1NC(=O)Nc1ccc2c(c1)CC(=O)N([C@H](C)CO)C[C@@H](C)[C@@H](CN(C)Cc1ccc(Oc3ccccc3)cc1)O2 | i | i | i | i | i
Cc1ccc(C(=O)NNc2c3ccccc3nc3ccccc23)cc1 | i | i | i | i | i
O=[N+]([O-])c1ccccc1N/N=C1\CC2CC=CC12 (stereo not drawn) | nt | i | 30 | nt | -29
COc1ccc(S(=O)(=O)N[C@@H]2CC[C@@H](CC(=O)O)O[C@@H]2CO)cc1 | nt | i | i | i | i
COc1ccccc1NS(=O)(=O)c1cc(-c2cc(C)no2)ccc1OC | i | i | ? | i | i
Cc1cc(C(=O)Nc2ccc3ccccc3c2)oc1C | i | i | i | i | i
CCn1c(O)c(C=Nc2ccccc2)sc1=S | nt | nt | i | nt | i
C[C@@H]1CN([C@H](C)CO)C(=O)c2cc(NC(=O)c3ccccc3)ccc2O[C@@H](C)CCCCO[C@@H]1CN(C)S(=O)(=O)c1cccs1 | i | i | i | i | i
O=C(NCc1nc(-c2ccc(C(F)(F)F)cc2)no1)Nc1cc(Cl)cc(Cl)c1 | i | nt | i | nt | -47
COCC(=O)Nc1ccc2c(c1)C(=O)N(C)[C@H]1CC[C@@H](CC(=O)NCCc3ccccc3)O[C@H]1CO2 | i | i | i | i | i
C=CCn1c(=S)sc2c(=O)[nH]cnc21 | i | i | i | i | -23
O=C(NC1CCC1)[C@H]1[C@H](CO)[C@H]2Cn3c(cccc3=O)[C@@H]1N2CC1CCCC1 | nt | i | 36 | nt | i
C[C@@H]1CN([C@@H](C)CO)C(=O)c2cccc(NC(=O)C3CC3)c2O[C@@H]1CN(C)Cc1ccc(C(=O)O)cc1 | i | i | i | i | i
C[C@H]1CN([C@@H](C)CO)C(=O)c2cccc(NC(=O)Nc3cccc4ccccc34)c2O[C@H]1CN(C)C(=O)Nc1cccc2ccccc12 | i | i | i | i | i
C[C@@H]1CN([C@@H](C)CO)C(=O)Cc2cc(NC(=O)CCC(F)(F)F)ccc2O[C@H]1CN(C)Cc1ccc(-c2ccccc2)cc1 | i | i | i | i | i
C[C@@H]1CN([C@@H](C)CO)S(=O)(=O)c2ccc(C#Cc3ccccc3)cc2O[C@@H]1CN(C)CC1CC1 | i | 130.6 | i | i | i
C[C@@H]1CN([C@H](C)CO)C(=O)CCCn2cc(nn2)CO[C@@H]1CN(C)S(=O)(=O)c1ccc(Oc2ccccc2)cc1 | i | i | i | i | i
SMILES | miR-122 sensor | E-selectin induc | DENV2 CPE | Cneo AK release | Ecoli rRNA inh
CO[C@@H]1CN(C)C(=O)c2ccc(NC(=O)Nc3ccc(F)cc3)cc2OC[C@H](C)NC[C@@H]1C | i | i | 36 | i | i
COc1ccc2nc(NN=Cc3cccc(C)n3)cc(C)c2c1 | nt | i | 54.4 | nt | nt
CN(CC(=O)Nc1cccc(F)c1)CC(=O)N1CCc2ccccc21 | nt | 182 | i | i | i
CCO[C@@H]1OC(C(=O)NC2CC2)=C[C@H](c2ccc(C(F)(F)F)cc2)[C@H]1CCCO | i | i | i | i | i
C[C@H](CO)N1C[C@H](C)[C@H](CN(C)C(=O)c2ccccn2)Oc2ncc(C#Cc3ccccn3)cc2C1=O | nt | i | i | i | i
COc1ccc2c3c(n(C)c2c1)[C@H](CO)NCC31CN(C(=O)Nc2ccccc2F)C1 | nt | i | 41.2 | nt | i
Cc1ccc(C(C(=O)NC2CCCCC2)N(C(=O)c2csnn2)C2CC2)cc1 (stereo not drawn) | nt | i | i | i | i
C[C@@H]1CN([C@H](C)CO)C(=O)c2cc(NC(=O)Cc3ccccc3)ccc2O[C@@H](C)CCCCO[C@H]1CN(C)C(=O)Nc1cccc2ccccc12 | i | i | i | i | i
COCC(=O)N(C)C[C@H]1Oc2ncc(C#Cc3ccccc3)cc2C(=O)N([C@@H](C)CO)C[C@H]1C | i | i | ? | i | i
CCC1(C)Cc2c(C#N)c(SC)nc(N3CCOCC3)c2CO1 (stereo not drawn) | i | i | i | i | -40
C[C@@H]1CN([C@H](C)CO)C(=O)c2cc(N(C)C)ccc2O[C@@H](C)CCCCO[C@H]1CN(C)C(=O)Nc1ccccc1 | i | i | nt | nt | i
CO[C@@H]1CN(C)C(=O)c2ccc(NC(=O)c3cc(C)on3)cc2OC[C@@H](C)N(C(C)=O)C[C@@H]1C | i | i | i | i | i
N#C[C@H]1[C@@H](c2ccccc2C2=CCCC2)[C@@H](CO)N1C(=O)c1cccc(F)c1 | nt | i | 70.8 | nt | i
O=C(C[C@@H]1C=C[C@H](NC(=O)c2ccncc2)[C@H](CO)O1)Nc1ccc(-c2ccccc2)cc1 | nt | i | i | i | i
Cc1noc(C)c1S(=O)(=O)Nc1ccc2c(c1)C(=O)N([C@@H](C)CO)C[C@@H](C)[C@H](CN(C)Cc1ccc(C(=O)O)cc1)OCCCC[C@H](C)O2 | i | i | 24.5 | i | i
CCC(=O)N1CC2(C1)[C@@H](c1ccc(-c3ccccc3C)cc1)[C@@H](CO)N2C(C)=O | nt | i | i | nt | i
C[C@H]1CN([C@@H](C)CO)C(=O)c2cc(C#CC3CCCC3)cnc2O[C@H]1CN(C)C(=O)Nc1ccccc1 | i | i | i | i | i
CCC(=O)N1CCCCN2[C@H](C1)[C@@H](c1ccc(C#Cc3cccnc3)cc1)[C@@H]2CO | i | i | 24 | i | i
C[C@H](O)C#Cc1ccc2c(c1)O[C@@H](CN(C)CC1CCOCC1)[C@H](C)CN([C@H](C)CO)S2(=O)=O | i | i | i | i | i
CCCNC(=O)Nc1ccc2c(c1)C(=O)N(C)[C@@H]1CC[C@@H](CC(=O)NCc3ccccc3)O[C@H]1CO2 | i | i | i | i | i
O=C(NC(O)C(=O)c1ccccc1)c1ccccn1 (stereo not drawn) | nt | 50.2 | i | i | i
